Results as given in ChEMBL document CHEMBL1125074, “Autoxidation of the serotonergic neurotoxin 5,7-dihydroxytryptamine” (J Med Chem, 1990).

Legend:
[1] = Dissociation constant (pKa) was determined by spectrophotometric method; type: physicochemical
In short: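 Compound (ca. 0.1 mM) first dissolved in phosphate buffer pH 2.2 (μ = 0.1); UV-visible spectrum recorded, then pH raised in ca. 0.5-unit steps to pH 10 with NaOH, spectrum taken at each step. pKa calculated from the pH-dependent shift in λmax of the two intense UV bands.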

[2] = species: Mus musculus; assay: Compound was evaluated for lethal dose against mouse brain; type: toxicity, organism-based; conditions: in vivo
[3] = Pseudo-first-order rate constant was determined in pH 7.4 phosphate buffer in presence 70 mM EDTA; type: ADME
[4] = Pseudo-first-order rate constant was determined in pH 7.4 phosphate buffer in presence 0.5 mM EDTA; type: ADME
[5] = Compound was autooxidized for 2 hour at 37 degree Celsius in pH 7.4 phosphate buffer Pseudo-first-order rate constant; type: ADME; conditions: pH 7.4, 2 h
In short: (§1)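 5,7-DHT (0.5–1.0 mM) autoxidised at 37 °C in pH 7.4 phosphate buffer (μ = 0.2), with air vigorously bubbled through. Loss of 5,7-DHT was followed by HPLC peak area (reversed-phase RP-18; triethylamine/acetic acid mobile phase, pH 3.30; UV detection at 254 nm). The rate constant came from linear ln(peak area) vs time plots over the first 2 h.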

[6] = Pseudo-first-order rate constant was determined in pH 7.4 phosphate buffer in presence 50 mM EDTA; type: ADME
[7] = Compound was autooxidized for 2 hour at 37 degree Celsius in pH 7.4 Pseudo-first-order rate constant; type: ADME; conditions: pH 7.4, 2 h; in short: as §1
[8] = Compound was autooxidized for 2 hour at 37 degree Celsius in pH 7.4 phosphate buffer pseudo-first-order rate constant 0.1 mM EDTA; type: ADME; conditions: pH 7.4, 2 h
[9] = Dissociation constant (pKa) was reported after potentiometric titration with 0.2 mM KOH; type: physicochemical
[10] = Half-life was reported for stability at pH 8; type: physicochemical; conditions: buffer
[11] = Half-life was reported for slow rate of autooxidation reaction; type: ADME

With `NCCc1c[nH]c2c1C(=O)C(O)=C(C1=C(O)c3[nH]cc(CCN)c3C(=O)C1=O)C2=O` the pKa [1] was 6.5.
Compound `NCCc1c[nH]c2c1C(=O)C(=O)C=C2O` has an LD50 [2] of 21 µg and a pKa [1] of 5.6.
With `NCCc1c[nH]c2c(O)cc(O)cc12` the K [3] was 0.015 min⁻¹, the K [4] was 0.017 min⁻¹ and the K [5] was 0.012 min⁻¹. It also gave a K [6] of 0.014 min⁻¹, a K [7] of 0.046 min⁻¹ and a K [8] of 0.012 min⁻¹. For the same compound, the pKa [9] was 4.8.
`CC1(C)CC=CN1[O]` gave a half-life [10] of 35 min and a half-life [11] of 1 min.
